pEC50, pIC50: −log10 of the molar value. Calls of active or inactive are those of the source. The calls are words filed in the database; no cut-off is given here.
Tests used:
[1] = molecular target: Apoptosis regulator Bcl-2 (Homo sapiens, UniProt P10415); assay: Displacement of wild type mBimBH3 from human Bcl-2 by solution competition assay
Bcl-2-like protein 2 = molecular target: T1, Bcl-2-like protein 2 (Homo sapiens, UniProt Q92843); assay: Displacement of wild type mBimBH3 from human Bcl-w by solution competition assay
T1 sequence (Q92843 whole entry): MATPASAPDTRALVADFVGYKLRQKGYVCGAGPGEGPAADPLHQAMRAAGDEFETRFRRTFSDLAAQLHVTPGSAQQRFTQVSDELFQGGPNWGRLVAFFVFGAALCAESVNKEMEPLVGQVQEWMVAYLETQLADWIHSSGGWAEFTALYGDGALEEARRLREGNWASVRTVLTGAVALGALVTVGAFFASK

MEF [2] = assay: Cytotoxicity against mouse mcl-1 deficient MEF cells after 24 hrs by Cell titer glo assay in presence of 1% serum; assay type: functional, cell-based
How it was run: (§1)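 Wild-type (mcl-1 fl/fl) or Mcl-1-deficient mouse embryonic fibroblasts kept in high-glucose DME with asparagine, 2-mercaptoethanol and 10% FCS. Exposed to compound 24 h in medium with 1% or 10% FCS. […] Means ± SEM of three independent experiments.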

MEF [3] = assay: Cytotoxicity against mouse MEF cells expressing mcl-1 fl/fl after 24 hrs by Cell titer glo assay in presence of 10% serum; assay type: functional, cell-based; how it was run: as §1
[4] = molecular target: Induced myeloid leukemia cell differentiation protein Mcl-1 (Homo sapiens, UniProt Q07820); assay: Displacement of wild type mBimBH3 from Mcl-1 by solution competition assay
Chain of Induced myeloid leukemia cell differentiation protein Mcl-1 (Q07820 whole entry): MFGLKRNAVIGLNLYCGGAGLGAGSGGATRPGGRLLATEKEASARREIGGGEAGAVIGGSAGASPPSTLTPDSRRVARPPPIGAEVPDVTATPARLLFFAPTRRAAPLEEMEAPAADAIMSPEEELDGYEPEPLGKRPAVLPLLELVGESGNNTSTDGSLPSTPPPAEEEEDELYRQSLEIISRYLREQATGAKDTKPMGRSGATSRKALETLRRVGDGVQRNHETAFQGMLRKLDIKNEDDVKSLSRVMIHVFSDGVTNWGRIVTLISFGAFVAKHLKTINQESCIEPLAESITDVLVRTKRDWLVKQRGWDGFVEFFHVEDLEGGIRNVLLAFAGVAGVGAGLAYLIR

MEF [5] = assay: Cytotoxicity against mouse MEF cells expressing mcl-1 fl/fl after 24 hrs by Cell titer glo assay in presence of 1% serum; assay type: functional, cell-based; how it was run: as §1
MEF [6] = assay: Cytotoxicity against mouse mcl-1 deficient MEF cells after 24 hrs by Cell titer glo assay in presence of 10% serum; assay type: functional, cell-based; how it was run: as §1
[7] = Cytotoxicity against human NCI-H146 after 48 hrs by MTS assay in presence of 10% human serum; assay type: functional; settings: NCI-H146, 48 h
How it was run: (§2)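 Treated 48 h in medium with 10% human serum. Each concentration run in duplicate, at least three separate times. Viability read by MTS proliferation assay.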

NCI-H1963 = assay: Cytotoxicity against human NCI-H1963 after 48 hrs by MTS assay in presence of 10% human serum; assay type: functional, cell-based; settings: NCI-H1963, 48 h; how it was run: as §2
NCI-H889 = assay: Cytotoxicity against human NCI-H889 after 48 hrs by MTS assay in presence of 10% human serum; assay type: functional, cell-based; settings: NCI-H889, 48 h; how it was run: as §2
MEF [8] = assay: Cytotoxicity against mouse MEF cells expressing mcl-1 fl/fl after 24 hrs by Cell titer glo assay in presence of 10% fetal bovine serum; assay type: functional, cell-based; how it was run: as §1
MEF [9] = assay: Cytotoxicity against mouse mcl-1 deficient MEF cells after 24 hrs by Cell titer glo assay in presence of 10% fetal bovine serum; assay type: functional, cell-based; how it was run: as §1
Bcl-2-like protein 1 [10] = molecular target: T2, Bcl-2-like protein 1 (Homo sapiens, UniProt Q07817); assay: Binding affinity to Bcl-Xl assessed as association rate constant by surface plasmon resonance assay
T2 sequence (Q07817 whole entry): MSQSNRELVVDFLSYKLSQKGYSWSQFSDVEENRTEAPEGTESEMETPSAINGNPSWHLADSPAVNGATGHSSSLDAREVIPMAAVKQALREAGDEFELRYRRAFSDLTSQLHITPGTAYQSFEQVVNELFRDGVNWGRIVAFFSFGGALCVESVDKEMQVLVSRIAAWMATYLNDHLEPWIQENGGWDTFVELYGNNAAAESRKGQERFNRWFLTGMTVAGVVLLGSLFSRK
How it was run: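 Biacore SPR direct binding. Anti-GST antibody amine-coupled to CM5 chip (~10000 RU); GST-Bcl-xL captured (~1200 RU), fresh protein each cycle. Compound series injected at 90 μL/min, 25 °C; association 95 s, dissociation 240 s. Phosphate/NaCl/EDTA/Tween buffer with 5% DMSO, pH 7.4. Double referencing and DMSO solvent correction; fit to one-to-one model with mass transport for k_a, k_d.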

Bcl-2-like protein 1 [11] = molecular target: T2, Bcl-2-like protein 1; assay: Displacement of biotinylated Bim-BH3 from GST-tagged Bcl-Xl by AlphaScreen competitive assay
How it was run: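 Titration into a mix of GST-tagged Bcl-xL ΔC25 (0.6 nM final) and biotinylated Bim BH3-26 peptide (5.0 nM final), with anti-GST acceptor and streptavidin donor beads (15 μg/mL each). Protein–acceptor and peptide–donor pairs were preincubated 30 min, then added in turn, 4 h at room temperature. DMSO 1.0% final.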

MEF [12] = assay: Cytotoxicity against mouse MEF cells expressing mcl-1 fl/fl at 10 uM after 24 hrs by Cell titer glo assay in presence of 10% fetal bovine serum; assay type: functional, cell-based

Chain of Apoptosis regulator Bcl-2 (P10415 whole entry): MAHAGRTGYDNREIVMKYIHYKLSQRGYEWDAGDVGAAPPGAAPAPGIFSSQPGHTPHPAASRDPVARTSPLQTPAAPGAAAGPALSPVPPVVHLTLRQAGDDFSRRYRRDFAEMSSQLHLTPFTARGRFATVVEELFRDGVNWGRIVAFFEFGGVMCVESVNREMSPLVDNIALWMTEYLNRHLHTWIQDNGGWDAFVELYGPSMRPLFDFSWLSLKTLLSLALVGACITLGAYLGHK

Row | Structure (SMILES) | pIC50 [1] | pIC50 (Bcl-2-like protein 2) | pEC50 (MEF [2]) | pEC50 (MEF [3]) | pIC50 [4] | pEC50 (MEF [5]) | pEC50 (MEF [6]) | pEC50 [7] | pEC50 (NCI-H1963) | pEC50 (NCI-H889) | pEC50 (MEF [8]) | pEC50 (MEF [9]) | Ka (Bcl-2-like protein 1 [10]) [×10⁵ /M/s] | pIC50 (Bcl-2-like protein 1 [11]) | Activity (MEF [12])
1 | CC1(C)CCC(c2ccc(Cl)cc2)=C(CN2CCN(c3ccc4c(NS(=O)(=O)c5ccc(N[C@H](CCN6CCOCC6)CSc6ccccc6)c(S(=O)(=O)C(F)(F)F)c5)ncnc4c3)CC2)C1 | 7.08 | < 6.00 | 7.43 | < 5.00 | < 6.00 | < 5.00 | 6.48 | – | – | – | – | – | – | – | –
2 | O=[N+]([O-])c1cc(S(=O)(=O)Nc2ncnc3cc(N4CCN(Cc5ccccc5-c5ccc(Cl)cc5)CC4)ccc23)ccc1N[C@H](CCN1CCOCC1)CSc1ccccc1 | 7.68 | < 6.00 | 7.61 | < 5.00 | < 6.00 | < 5.00 | 6.72 | 5.43 | 5.85 | 5.89 | – | – | – | – | –
3 | CN(C)CC[C@H](CSc1ccccc1)Nc1ccc(S(=O)(=O)Nc2ncnc3cc(N4CCN(CC5=C(c6ccc(Cl)cc6)CCC(C)(C)C5)CC4)ccc23)cc1[N+](=O)[O-] | 7.92 | 6.27 | 7.80 | 5.37 | < 6.00 | 5.79 | 7.21 | – | – | – | – | – | – | – | –
4 | CC1(C)CCC(c2ccc(Cl)cc2)=C(CN2CCN(c3ccc4c(NS(=O)(=O)c5ccc(N[C@H](CCN6CCOCC6)CSc6ccccc6)c([N+](=O)[O-])c5)ncnc4c3)CC2)C1 | 7.68 | < 6.00 | 7.42 | < 5.00 | < 6.00 | < 5.00 | 6.65 | – | – | – | – | – | – | – | –
5 | O=S(=O)(Nc1ncnc2cc(N3CCN(Cc4ccccc4-c4ccc(Cl)cc4)CC3)ccc12)c1ccc(N[C@H](CCN2CCOCC2)CSc2ccccc2)c(S(=O)(=O)C(F)(F)F)c1 | 7.09 | < 6.00 | 7.65 | < 5.00 | < 6.00 | < 5.00 | 6.83 | 6.20 | 6.40 | 6.09 | – | – | – | – | –
6 | CN(C)CC[C@H](CSc1ccccc1)Nc1ccc(S(=O)(=O)Nc2ncnc3cc(N4CCN(Cc5ccccc5-c5ccc(Cl)cc5)CC4)ccc23)cc1[N+](=O)[O-] | 8.06 | 6.36 | 7.40 | 5.24 | < 6.00 | 5.77 | 6.96 | 6.21 | 6.77 | 6.68 | 5.24 | 6.96 | 1.9 | – | –
7 | CN(C)CC[C@H](CSc1ccccc1)Nc1ccc(S(=O)(=O)Nc2ncnc3cc(N4CCN(Cc5ccccc5-c5ccc(Cl)cc5)CC4)ccc23)cc1S(=O)(=O)C(F)(F)F | 7.89 | 6.61 | – | – | < 6.00 | – | – | – | – | – | – | – | – | – | –
8 | O=C(NS(=O)(=O)c1ccc(NCCSc2ccccc2)c([N+](=O)[O-])c1)c1ccc(-c2ccc(F)cc2)cc1 | – | – | – | – | – | – | – | – | – | – | – | – | – | 5.82 | –
9 | CC1(C)CCC(c2ccc(Cl)cc2)=C(CN2CCN(c3ccc(C(=O)NS(=O)(=O)c4ccc(N[C@H](CCN5CCOCC5)CSc5ccccc5)c(S(=O)(=O)C(F)(F)F)c4)cc3)CC2)C1 [NAVITOCLAX] | – | – | – | – | – | – | – | 7.10 | 7.29 | 6.92 | – | – | – | – | –
10 | CN(C)CC[C@H](CSc1ccccc1)Nc1ccc(S(=O)(=O)Nc2ncnc3cc(N4CCN(CC5=C(c6ccc(Cl)cc6)CCC(C)(C)C5)CC4)ccc23)cc1S(=O)(=O)C(F)(F)F | 8.30 | 6.56 | 7.94 | 5.26 | < 6.00 | 5.58 | 7.43 | – | – | – | – | – | – | – | –
11 | CN(C)CC[C@H](CSc1ccccc1)Nc1ccc(S(=O)(=O)NC(=O)c2ccc(N3CCN(Cc4ccccc4-c4ccc(Cl)cc4)CC3)cc2)cc1[N+](=O)[O-] [ABT 737] | – | – | 8.69 | < 5.00 | – | < 5.00 | 7.29 | – | – | – | – | 7.29 | 7.9 | – | inactive

Source: ChEMBL document CHEMBL1687940, “Quinazoline sulfonamides as dual binders of the proteins B-cell lymphoma 2 and B-cell lymphoma extra long with potent proapoptotic cell-based activity” (J Med Chem, 2011)
